# Active and inactive are the calls of the source. The calls are words filed in the database; no cut-off is given here.
# What was measured:
# [1] = molecular target: Serine/threonine-protein kinase mTOR (Homo sapiens, UniProt P42345); assay: Inhibition of human mTOR at 10 uM using 4EBP1 as substrate after 120 mins by [gamma-33P]-ATP assay
# Method in brief: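 Single-point kinase screen by HotSpot radioisotope filter binding assay; compound at 10 μM with 10 μM ATP, reported as percent inhibition of PI3Kα and mTOR.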
# [2] = molecular target: PI3-kinase p110-alpha/p85-alpha (Homo sapiens) (UniProt P27986+P42336); assay: Inhibition of human PI3K p110alpha/p85alpha at 10 uM using PIP2 as substrate incubated for 10 mins followed by ATP addition and measured after 30 mins in presence of 10 uM ATP by HTRF assay; type: protein-complex assay
# MDA-MB-231 = assay: Antiproliferative activity against human MDA-MB-231 cells assessed as cell viability at 10 uM after 48 hrs by celltiter-glo 2D luminescent assay relative to control; type: functional; settings: read-out: Activity
# Method in brief: (§1)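 2D CellTiter-Glo luminescent viability screen, single 10 μM compound concentration, in MDA-MB-468, MDA-MB-231 and MCF7 breast cancer cells and in normal human dermal fibroblasts; output reported as percent of viable cells.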
# [3] = molecular target: PI3-kinase p110-alpha/p85-alpha (Homo sapiens, UniProt P42336); assay: Inhibition of human PI3K p110alpha/p85alpha using PIP2 as substrate incubated for 10 mins followed by ATP addition and measured after 30 mins in presence of 10 uM ATP by HTRF assay; type: protein-complex assay
# Chain of PI3-kinase p110-alpha/p85-alpha (P27986 whole entry): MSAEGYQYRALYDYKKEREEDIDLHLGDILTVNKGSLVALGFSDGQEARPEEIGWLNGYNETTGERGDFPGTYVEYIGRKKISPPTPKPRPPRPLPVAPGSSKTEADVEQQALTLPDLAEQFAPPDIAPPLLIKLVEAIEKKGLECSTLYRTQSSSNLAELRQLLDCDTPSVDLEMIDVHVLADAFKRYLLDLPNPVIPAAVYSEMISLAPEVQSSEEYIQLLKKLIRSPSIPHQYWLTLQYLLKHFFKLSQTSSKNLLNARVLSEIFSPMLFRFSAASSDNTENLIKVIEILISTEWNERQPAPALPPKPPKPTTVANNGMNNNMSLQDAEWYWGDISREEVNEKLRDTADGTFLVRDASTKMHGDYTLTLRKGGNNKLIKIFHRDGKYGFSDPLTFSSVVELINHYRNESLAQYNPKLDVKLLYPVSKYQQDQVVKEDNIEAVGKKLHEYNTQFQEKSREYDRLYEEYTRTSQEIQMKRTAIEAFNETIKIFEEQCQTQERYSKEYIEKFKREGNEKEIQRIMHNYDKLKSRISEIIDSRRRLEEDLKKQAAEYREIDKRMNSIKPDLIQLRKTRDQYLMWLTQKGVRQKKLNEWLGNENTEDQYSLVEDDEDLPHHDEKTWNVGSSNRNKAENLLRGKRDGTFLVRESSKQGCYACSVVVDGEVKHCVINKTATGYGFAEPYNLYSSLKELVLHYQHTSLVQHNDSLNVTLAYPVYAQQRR
# Chain of PI3-kinase p110-alpha/p85-alpha (P42336 whole entry): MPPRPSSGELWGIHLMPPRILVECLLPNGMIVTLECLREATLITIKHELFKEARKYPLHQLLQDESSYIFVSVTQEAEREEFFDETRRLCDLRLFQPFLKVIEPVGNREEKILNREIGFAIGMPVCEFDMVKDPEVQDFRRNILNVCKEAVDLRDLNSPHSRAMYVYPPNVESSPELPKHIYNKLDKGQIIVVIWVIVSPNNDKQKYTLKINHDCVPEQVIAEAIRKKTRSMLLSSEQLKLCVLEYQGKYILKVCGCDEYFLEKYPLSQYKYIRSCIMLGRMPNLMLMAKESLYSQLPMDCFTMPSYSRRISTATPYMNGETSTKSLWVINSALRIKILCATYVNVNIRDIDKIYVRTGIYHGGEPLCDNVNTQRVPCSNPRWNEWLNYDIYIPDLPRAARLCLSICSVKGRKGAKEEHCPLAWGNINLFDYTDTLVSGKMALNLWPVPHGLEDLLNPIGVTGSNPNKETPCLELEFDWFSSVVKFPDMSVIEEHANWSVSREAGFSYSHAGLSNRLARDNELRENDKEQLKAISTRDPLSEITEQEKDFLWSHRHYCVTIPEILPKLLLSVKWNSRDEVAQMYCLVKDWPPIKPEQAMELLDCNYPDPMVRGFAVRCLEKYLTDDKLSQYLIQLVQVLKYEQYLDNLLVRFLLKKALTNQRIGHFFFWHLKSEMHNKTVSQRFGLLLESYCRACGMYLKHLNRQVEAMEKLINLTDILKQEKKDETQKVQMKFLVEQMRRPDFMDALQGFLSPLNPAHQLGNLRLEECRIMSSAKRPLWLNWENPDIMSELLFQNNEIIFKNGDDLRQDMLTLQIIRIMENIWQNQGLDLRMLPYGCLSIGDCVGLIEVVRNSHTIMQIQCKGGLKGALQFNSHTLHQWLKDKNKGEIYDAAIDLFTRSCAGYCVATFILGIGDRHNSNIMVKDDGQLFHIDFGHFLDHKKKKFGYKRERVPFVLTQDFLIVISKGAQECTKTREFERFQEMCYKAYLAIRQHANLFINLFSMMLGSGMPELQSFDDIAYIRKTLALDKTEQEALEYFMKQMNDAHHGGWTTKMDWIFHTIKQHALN
# [4] = Half life in CD1 mouse liver microsomes at 1 uM incubated for 60 mins under shaking condition by LC-MS/MS analysis; type: ADME, Microsome
# Method in brief: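 Metabolic stability in mouse liver microsomes with test compound at 1 μM; result expressed as t1/2 (min).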
# [5] = Kinetic aqueous solubility of compound in 2% DMSO/Phosphate buffer saline incubated for 90 mins under shaking condition by; type: physicochemical; settings: 2% DMSO/phosphate buffered saline, read-out: Kinetic_solubility
# Method in brief: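 Maximum kinetic aqueous solubility measured in 2% DMSO/phosphate-buffered saline, pH 7.4.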
# MCF7 [6] = assay: Antiproliferative activity against human MCF7 cells assessed as cell viability at 10 uM after 48 hrs by celltiter-glo 2D luminescent assay relative to control; type: functional; settings: read-out: Activity; method in brief: as §1
# [7] = Cytotoxicity against human primary fibroblasts assessed as cell viability at 10 uM after 48 hrs by celltiter-glo 2D luminescent assay relative to control; type: cell-based, Fibroblast; settings: read-out: Activity; method in brief: as §1
# MCF7 [8] = assay: Antiproliferative activity against human MCF7 cells assessed as reduction in cell viability after 48 hrs by celltiter-glo 3D luminescent assay; type: functional, cell-based; settings: MCF7, 48 h
# Method in brief: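 MCF7 cells grown in 3D culture, viability read by CellTiter-Glo 3D luminescence; dose–response curves run up to 15 μM to derive IC50.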
# MDA-MB-468 = assay: Antiproliferative activity against human MDA-MB-468 cells assessed as cell viability at 10 uM after 48 hrs by celltiter-glo 2D luminescent assay relative to control; type: functional; settings: read-out: Activity; method in brief: as §1
SMILES,inhibition [1],inhibition [2],viability at 10 µM (MDA-MB-231),IC50 [3],half-life at 1 µM [4],solubility kinetic at 1.5 h [5],viability at 10 µM (MCF7 [6]),"viability at 48 h, 10 µM [7]",IC50 (MCF7 [8]),viability at 10 µM (MDA-MB-468)
CCOC(=O)c1ccc(Nc2nc(N3CCOCC3)c3ccccc3n2)cc1,Active,Active,–,–,–,–,–,–,–,–
O=C(NCCO)Nc1ccc(-c2nc(N3CCOCC3)c3ccccc3n2)cc1,Active,Active,146%,185 nM,53.1 min,200 µM,31%,95%,700 nM,65%
O=C(Nc1ccc(-c2nc(N3CCOCC3)c3ccccc3n2)cc1)Nc1cncnc1,–,–,138%,114 nM,24.5 min,2.7 µM,21%,88%,1600 nM,56%
CC(=O)c1ccc(Nc2nc(N3CCOCC3)c3ccccc3n2)cc1,Active,Active,–,–,–,–,–,–,–,–
NS(=O)(=O)c1ccc(NC(=O)Nc2ccc(-c3nc(N4CCOCC4)c4ccccc4n3)cc2)cc1,Active,Active,114%,3.4 nM,> 60 min,< 2 µM,8%,84%,200 nM,33%
CC(=O)c1ccc(NC(=O)Nc2ccc(-c3nc(N4CCOCC4)c4ccccc4n3)cc2)cc1,Active,Active,74%,16.6 nM,> 60 min,2 µM,22%,20%,–,42%
O=C(Nc1ccc(CO)cc1)Nc1ccc(-c2nc(N3CCOCC3)c3ccccc3n2)cc1,Active,Active,208%,2.4 nM,> 60 min,14.3 µM,7%,86%,200 nM,60%
N=C(N)NS(=O)(=O)c1ccc(NC(=O)Nc2ccc(-c3nc(N4CCOCC4)c4ccccc4n3)cc2)cc1,Active,Active,152%,18.5 nM,> 60 min,6.1 µM,30%,92%,300 nM,51%
O=C(Nc1ccccc1)Nc1ccc(-c2nc(N3CCOCC3)c3ccccc3n2)cc1,Active,Active,140%,12 nM,> 60 min,8.1 µM,35%,99%,1200 nM,80%
N=C(N)NS(=O)(=O)c1ccc(Nc2nc(N3CCOCC3)c3ccccc3n2)cc1,Active,Active,–,5900 nM,44.9 min,22.7 µM,–,–,–,–
O=S(=O)(Nc1ccccn1)c1ccc(Nc2nc(N3CCOCC3)c3ccccc3n2)cc1,Active,Active,–,–,–,–,–,–,–,–
O=C(Nc1ccc(-c2nc(N3CCOCC3)c3ccccc3n2)cc1)Nc1ccc(S(=O)(=O)Nc2nccs2)cc1,Active,Active,140%,26.1 nM,> 60 min,3.1 µM,40%,95%,1800 nM,59%
Oc1ccc(-c2nc(N3CCOCC3)c3ccccc3n2)cn1,Active,Active,–,–,–,–,–,–,–,–
O=C(Nc1ccc(-c2nc(N3CCOCC3)c3ccccc3n2)cc1)Nc1cccc(CO)c1,Active,Active,138%,7.2 nM,> 60 min,8.2 µM,13%,94%,300 nM,47%
CNC(=O)Nc1ccc(-c2nc(N3CCOCC3)c3ccccc3n2)cc1,Active,Active,180%,186 nM,8 min,192 µM,34%,71%,–,96%
NS(=O)(=O)c1ccc(Nc2nc(N3CCOCC3)c3ccccc3n2)cc1,Active,Active,–,–,–,–,–,–,–,–
O=C(O)c1cccc(-c2nc(N3CCOCC3)c3ccccc3n2)c1,Active,Active,–,–,–,–,–,–,–,–
O=C(Nc1ccc(CCO)cc1)Nc1ccc(-c2nc(N3CCOCC3)c3ccccc3n2)cc1,Active,Active,192%,1.41 nM,38.2 min,5.9 µM,7%,63%,300 nM,74%
CNC(=O)c1ccc(NC(=O)Nc2ccc(-c3nc(N4CCOCC4)c4ccccc4n3)cc2)cc1,Active,Active,66%,2.5 nM,> 60 min,< 2 µM,12%,80%,300 nM,54%
O=S(=O)(Nc1ncccn1)c1ccc(Nc2nc(N3CCOCC3)c3ccccc3n2)cc1,Active,Active,–,–,–,–,–,–,–,–
CS(=O)(=O)Nc1ccc(NC(=O)Nc2ccc(-c3nc(N4CCOCC4)c4ccccc4n3)cc2)cc1,Active,Active,137%,6.2 nM,60 min,6.9 µM,8%,38%,–,66%
N#Cc1cccc(-c2nc(N3CCOCC3)c3ccccc3n2)c1,Active,Active,–,–,–,–,–,–,–,–
Oc1cccc(-c2nc(N3CCOCC3)c3oc4ncccc4c3n2)c1 [PI-103],–,–,–,–,7.1 min,3.4 µM,–,42%,–,–

# From ChEMBL document CHEMBL4725466, “Discovery and SAR of Novel Disubstituted Quinazolines as Dual PI3Kalpha/mTOR Inhibitors Targeting Breast Cancer” (ACS Med Chem Lett, 2020)
